This is an account of results in ChEMBL document CHEMBL1125731, “2,3-Dihydrobenzofuran analogues of hallucinogenic phenethylamines” (J Med Chem, 1991).

Series [1] deals with Rattus norvegicus. Description: Percent of animals selecting drug liver was determined at a dose of 32.56 intraperitoneally. (No. of animals disrupted:1). It counts as functional. Summed up:
(§1)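 Male Sprague-Dawley rats (~200 g) were kept at ~80% free-feeding weight and trained on FR-50 to discriminate LSD tartrate (0.08 mg/kg ip) from saline. Test drug was given ip in saline 30 min before a session lasting until 50 responses or 5 min, unreinforced. Rats failing to make 50 responses were scored disrupted. At least eight rats were tested per dose.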

Series [2] concerns Rattus norvegicus. Description: Percent of animals selecting drug liver was determined at a dose of 40.70 intraperitoneally. (No. of animals disrupted:4). It counts as functional. Summed up:
as §1

The subject of series [3] is Rattus norvegicus. Description: Percent of animals selecting drug liver was determined at a dose of 16.28 intraperitoneally. (No. of animals disrupted:1). It counts as functional. In short, it runs like this: as §1
For series [4], the system named is Rattus norvegicus. Description: Percent of animals selecting drug liver was determined at a dose of 4.07 intraperitoneally. ( No. of animals disrupted:0). The series is classed as functional. Summed up: as §1
For series [5], the system named is Rattus norvegicus. Description: Percent of animals selecting drug liver was determined at a dose of 8.14 intraperitoneally. (No. of animals disrupted:1). The series is classed as functional. Summed up: as §1
Series [6] can be described thus: Hill coefficient as determined. Summed up: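 Rat prefrontal cortex homogenate incubated in triplicate with 0.25 nM [125I]-(R)-DOI (2000 Ci/mmol) and varying displacer concentrations, 37 °C for 15 min. The radioligand K_D was 1.34 nM. Binding curves were fitted by computer analysis. Protein was measured by Bradford.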
In series [7] the test system is Rattus norvegicus. Description: Percent of animals selecting drug liver was determined at a dose of 10.19 intraperitoneally. (No. of animals disrupted:0). It counts as functional. Summed up: as §1
Series [8] relates to Rattus norvegicus. Description: Percent of animals selecting drug liver was determined at a dose of 12.16 intraperitoneally. (No. of animals disrupted:1). The series is classed as functional. In short, it runs like this:
as §1

In series [9] the target is Serotonin 2 (5-HT2) receptor (Rattus norvegicus, UniProt P30994+P08909+P14842). Put plainly: Compound was evaluated for its ability to displace 0.25 nM [125I](R)-DOI from binding sites in rat frontal cortex. It counts as tissue-based.
Series [10] deals with Rattus norvegicus. Put plainly: Percent of animals selecting drug liver was determined at a dose of 8.16 intraperitoneally. (No. of animals disrupted:0). It counts as functional. Summed up: as §1
Series [11] deals with Rattus norvegicus. Put plainly: Percent of animals selecting drug liver was determined at a dose of 2.03 intraperitoneally. (No. of animals disrupted:0). The series is classed as functional. Summed up: as §1
The test system of series [12] is Rattus norvegicus. Put plainly: Percent of animals selecting drug liver was determined at a dose of 0.51 intraperitoneally. (No. of animals disrupted:0). It counts as functional. Summed up: as §1
Series [13] concerns Rattus norvegicus. Put plainly: Percent of animals selecting drug liver was determined at a dose of 2.03 intraperitoneally. (No. of animals disrupted:2). The series is classed as functional. Summed up: as §1
Series [14] relates to Rattus norvegicus. Put plainly: Percent of animals selecting drug liver was determined at a dose of 0.25 intraperitoneally. (No. of animals disrupted:0). It counts as functional. In short, it runs like this:
as §1

Series [15] has as its system Rattus norvegicus. Put plainly: Percent of animals selecting drug liver was determined at a dose of 1.01 intraperitoneally. (No. of animals disrupted:0). The series is classed as functional. Summed up: as §1
Series [16] deals with Rattus norvegicus. Description: Percent of animals selecting drug liver was determined at a dose of 2.03 intraperitoneally. (No. of animals disrupted:1). The series is classed as functional. Summed up: as §1
Series [17] concerns Rattus norvegicus. Put plainly: Percent of animals selecting drug liver was determined at a dose of 1.02 intraperitoneally. (No. of animals disrupted:0). It counts as functional. Summed up: as §1

In the case of `COc1ccc(OC)c(CC(C)N)c1` (stereo not given), the SDL came out at 63% with Rattus norvegicus [1]; 63% with Rattus norvegicus [2]; 50% in the series with Rattus norvegicus [3]; 38% in the series on Rattus norvegicus [4]; 38% in the series on Rattus norvegicus [5]. This molecule showed a Hill coefficient in [6] of 0.92.

`COc1ccc2c(c1CC(C)N)CCO2` (stereo not given): the SDL in the series with Rattus norvegicus [7] stood at 63%; with Rattus norvegicus [8] it was 88%; in the series with Rattus norvegicus [10], 50%; in the series with Rattus norvegicus [11], 25%. The molecule further showed a Ki in [9] of 146 nM. In series [6], the Hill coefficient is 0.93.

As for `COc1cc(Br)c2c(c1CC(C)N)CCO2` (stereo not given), the SDL in the series with Rattus norvegicus [12] came to 38%; in the series on Rattus norvegicus [13] it was 88%; in the series with Rattus norvegicus [14], 25%; with Rattus norvegicus [15] it was 75%. Also, the Ki in series [9] turned out to be 3.1 nM. In [6], this molecule displayed a Hill coefficient of 1.06.

Regarding `COc1cc2c(cc1CC(C)N)OCC2` (stereo not given), the Ki in [9] was 388 nM. The molecule further returned a Hill coefficient in series [6] of 0.91.

On to `COc1cc(CC(C)N)c(OC)cc1Br` (stereo not given) [BROLAMFETAMINE], for which, in series [6], the Hill coefficient is given as 1.09.

Take `COc1cc(CC(C)N)c(OC)cc1C` (stereo not given) [DOM]: the SDL with Rattus norvegicus [12] is on record as 13%; in the series on Rattus norvegicus [16], 88%; with Rattus norvegicus [17], 75%. This molecule showed a Hill coefficient in series [6] of 0.89.
